Where a name gives a salt, the structure may show the parent alone. Read-outs that look alike come from different tables or passages of the source. Where only a bound is given, the exact number is not on record here.

The values that follow come from article PMC3008401 (The Journal of infectious diseases, 2010).

In series [1] the test system is genotype 1b replicon cells. The settings on record: read-out: CC50 Measured by others (1b genotype); cited from earlier work.
Series [2] is classed as cell-based. The settings on record: human. The procedure, abridged: (§1)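 Huh-7.5 cells electroporated with in vitro transcribed luciferase replicon RNA (genotype 1b Bart79I-luc for line 1; full-length genotype 2a FL-J6/JFH-5′C19Rluc2AUbi for line 2). Seeded at ~2–3×10^4 cells/well, medium changed at 24 h then daily, serial compound dilutions, 4 replicates. At 72 h: 10% alamarBlue, 2 h at 37°C, fluorescence read. Normalized to untreated or DMSO controls. Mean ± SD.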

Series [3] is classed as cell-based. The settings on record: human. The essentials:
as §1
The source holds these as a separate data set.

Another series relates to HCV J6-JFH (genotype 2a). It counts as cell-based, Hepatitis C virus. The settings on record: SCH503034 alone at 2.5μM, 72hr.
For series [4] the following is noted: estimated from preclinical animal data; cited from earlier work.

Turning to `CNC(=O)c1c(-c2ccc(F)cc2)oc2cc(N(CCO)S(C)(=O)=O)c(C3CC3)cc12` [HCV-796], the CC50 in series [1] was above 100 µM.

`CC(C)(C)OC(=O)N[C@H]1CCCCC/C=C\[C@@H]2C[C@@]2(C(=O)NS(=O)(=O)C2CC2)NC(=O)[C@@H]2C[C@@H](OC(=O)N3Cc4cccc(F)c4C3)CN2C1=O` [ITMN-191]: the CC50 in series [1] was above 50 µM. `CC(C)[C@H](N)C(=O)O[C@@H]1[C@@H](CO)O[C@@H](n2ccc(N)nc2=O)[C@]1(C)O` [NM-283, valopicitabine]: the CC50 in series [1] is above 100 µM. In series [2], `NC(=O)c1ncn([C@@H]2O[C@H](CO)[C@@H](O)[C@H]2O)n1` [Ribavirin] had a CC50 at 72 h above 100 µM. With `CC(C)(C)NC(=O)N[C@H](C(=O)N1C[C@H]2[C@@H]([C@H]1C(=O)NC(CC1CCC1)C(=O)C(N)=O)C2(C)C)C(C)(C)C` (stereo partly drawn) [SCH-503034, Boceprevir], the CC50 at 72 h in series [2] and in series [3] was above 100 µM throughout. Further, the CC50 in series [1] is above 100 µM. Further, in the series on HCV J6-JFH (genotype 2a), the “decrease of viral replication” value was ~ 1 log. On to `CCC[C@H](NC(=O)[C@@H]1[C@H]2CCC[C@H]2CN1C(=O)[C@@H](NC(=O)[C@@H](NC(=O)c1cnccn1)C1CCCCC1)C(C)(C)C)C(=O)C(=O)NC1CC1` [VX-950, Telaprevir], for which the CC50 in series [1] is 26.7 to 82 µM. On to `Clc1ccc(Cn2c(CN3CCCC3)nc3ccccc32)cc1` [clemizole, clemizole hydrochloride], for which the “no observed adverse events level (NOAEL)” value in series [4] is given as 100 mg/kg/day. In addition, the cytotoxic concentration (CC50) at 72 h in series [2] came out at 35 ± 0.5 µM; in series [3] it was 40 ± 5 µM.
